Data reported in ChEMBL document CHEMBL4270630.

Columns and labels:
Influenza A virus [1] = experiment: Antiviral activity against Influenza A virus A/PR/8/34(H1N1) infected in MDCK cells assessed as reduction in virus-induced cytopathic effect after 3 days by microscopic method; type: functional, organism-based, A/Puerto Rico/8/1934(H1N1); conditions: Influenza A virus, A/Puerto Rico/8/1934(H1N1), MDCK, 72 h
How it was run: (§1)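 Semi-confluent MDCK cells were infected at an MOI of 0.0004 PFU/cell in Ultra-MDCK infection medium with 2 μg/mL TPCK-trypsin, together with compounds. After 3 days at 35 °C, CPE was scored by microscopy and confirmed by MTS formazan viability. EC50 is the concentration giving 50% inhibition of virus-induced CPE. Values are means of two to five independent tests.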

Influenza A virus [2] = experiment: Antiviral activity against Influenza A virus A/PR/8/34(H1N1) infected in MDCK cells after 3 days by MTS assay; type: functional, organism-based, A/Puerto Rico/8/1934(H1N1); conditions: Influenza A virus, A/Puerto Rico/8/1934(H1N1), MDCK, 72 h; how it was run: as §1
Influenza A virus [3] = experiment: Antiviral activity against Influenza A virus A/Virginia/ATCC3/2009(H1N1pdm) infected in MDCK cells assessed as reduction in virus-induced cytopathic effect after 3 days by microscopic method; type: functional, organism-based, Influenza A virus (A/Virginia/03/2009(H1N1)); conditions: 72 h; how it was run: as §1
Influenza A virus [4] = experiment: Antiviral activity against Influenza A virus A/Virginia/ATCC3/2009(H1N1pdm) infected in MDCK cells after 3 days by MTS assay; type: functional, organism-based, Influenza A virus (A/Virginia/03/2009(H1N1)); conditions: 72 h; how it was run: as §1
H3N2 subtype [5] = experiment: Antiviral activity against Influenza A virus A/HK/7/87(H3N2) infected in MDCK cells assessed as reduction in virus-induced cytopathic effect after 3 days by microscopic method; type: functional, organism-based; conditions: A/Hong Kong/7/1987(H3N2), 72 h; how it was run: as §1
H3N2 subtype [6] = experiment: Antiviral activity against Influenza A virus A/HK/7/87(H3N2) infected in MDCK cells after 3 days by MTS assay; type: functional, organism-based; conditions: A/Hong Kong/7/1987(H3N2), 72 h; how it was run: as §1
Influenza B virus [7] = experiment: Antiviral activity against Influenza B virus B/Ned/537/05 infected in MDCK cells assessed as reduction in virus-induced cytopathic effect after 3 days by microscopic method; type: functional, organism-based; conditions: B/Ned/537/05, MDCK, 72 h
How it was run: (§2)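 Semi-confluent MDCK cells were infected at an MOI of 0.0004 PFU/cell in Ultra-MDCK infection medium with 2 μg/mL TPCK-trypsin, together with compounds. After 3 days at 35 °C, CPE was scored by microscopy and confirmed by MTS formazan viability. Values are means of two to five independent tests.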

Influenza B virus [8] = experiment: Antiviral activity against Influenza B virus B/Ned/537/05 infected in MDCK cells after 3 days by MTS assay; type: functional, organism-based; conditions: B/Ned/537/05, MDCK, 72 h; how it was run: as §2
MDCK = experiment: Cytotoxicity against MDCK cells assessed as reduction in cell viability after 3 days by MTS assay; type: cell-based, Canis lupus familiaris; conditions: dog, mdck, 72 h
[9] = Cytotoxicity against MDCK cells assessed as alteration in cell morphology after 3 days by microscopic method; type: cell-based, Canis lupus familiaris; conditions: dog
How it was run: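 Mock-infected MDCK cells were treated with compounds in parallel with the antiviral assay, 3 days at 35 °C. MCC is the concentration causing minimal change in cell morphology by microscopy. CC50 is the 50% cytotoxic concentration by MTS formazan viability assay.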

Human coronavirus 229E [10] = experiment: Antiviral activity against Human coronavirus 229E infected in HEL299 cells assessed as reduction in virus induced cytopathic effect after 5 days by microscopic method; type: functional, organism-based; conditions: HEL 299, 120 h
How it was run: (§3)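 Confluent HEL 299 cells in medium with 2% FCS were exposed to HCoV-229E (100 CCID50/well) together with compounds and held for 5 days at 35 °C. EC50 (CPE reduction) and MCC (minimal morphology change) were determined by microscopy. SI is MCC/EC50.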

[11] = Cytotoxicity against HEL299 cells assessed as changes in cell morphology after 5 days by microscopic method; type: cell-based, HEL 299; conditions: human; how it was run: as §3
Human coronavirus 229E [12] = experiment: Antiviral activity against Human coronavirus 229E infected in human A549 cells assessed as reduction in virus RNA level after 3 days by qRT-PCR method; type: functional; conditions: A549, 72 h
How it was run: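 Confluent A549 cells were infected with HCoV-229E in 2% FCS medium with compounds present. The inoculum was removed at 1 h and compounds were kept on at 35 °C. Supernatants were harvested at day 3, lysed at 75 °C for 10 min, and viral genome copies counted by one-step qRT-PCR.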

[13] = Cytotoxicity against human A549 cells assessed as changes in cell morphology after 3 days by microscopic method; type: cell-based
How it was run: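 Mock-infected A549 cells were incubated with compounds for 3 days. MCC is the concentration causing minimal change in cell morphology by microscopy.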

SMILES | EC50 (Influenza A virus [1]) [µM] | EC50 (Influenza A virus [2]) [µM] | EC50 (Influenza A virus [3]) [µM] | EC50 (Influenza A virus [4]) [µM] | EC50 (H3N2 subtype [5]) [µM] | EC50 (H3N2 subtype [6]) [µM] | EC50 (Influenza B virus [7]) [µM] | EC50 (Influenza B virus [8]) [µM] | CC50 (MDCK) [µM] | MCC at 72 h [9] [µM] | EC50 (Human coronavirus 229E [10]) [µM] | MCC at 120 h [11] [µM] | EC90 (Human coronavirus 229E [12]) [µM] | EC99 (Human coronavirus 229E [12]) [µM] | MCC at 72 h [13] [µM]
CCCCCCSC1=C(SCCCCCC)C(=O)N(Cc2cn(C3C(=O)N[C@@H]4Cc5ccc(c(Cl)c5)Oc5cc6cc(c5O)Oc5ccc(cc5Cl)[C@@H](O[C@@H]5O[C@H](CO)[C@@H](O)[C@H](O)[C@H]5NC(C)=O)[C@H]5NC(=O)[C@H](NC(O)[C@@H]6NC(=O)[C@@H](NC4=O)c4cc(O)cc(c4)Oc4cc3ccc4O)c3ccc(O)c(c3)-c3c(O)cc(O)cc3[C@H](C(=O)O)NC5=O)nn2)C1=O (stereo partly specified) | 3.1 | > 100 | 4 | 2.9 | 1.9 | 1.9 | 2.3 | 2.7 | 12 | ≥ 4 | 8.9 | ≥ 20 | 6.4 | 9.5 | ≥ 50
CC(=O)Nc1ccc(S(=O)(=O)N[C@H]2C(=O)N[C@@H]3Cc4ccc(c(Cl)c4)Oc4cc5cc(c4O)Oc4ccc(cc4Cl)[C@@H](O[C@@H]4O[C@H](CO)[C@@H](O)[C@H](O)[C@H]4NC(C)=O)[C@H]4NC(=O)[C@H](NC(O)[C@@H]5NC(=O)[C@@H](NC3=O)c3cc(O)cc(c3)Oc3cc2ccc3O)c2ccc(O)c(c2)-c2c(O)cc(O)cc2[C@H](C(=O)O)NC4=O)cc1 (stereo partly specified) | > 100 | > 100 | > 100 | > 100 | > 100 | > 100 | > 100 | 47 | 60 | 100 | > 100 | ≥ 20 |  |  | 
CCCCSC1=C(SCCCC)C(=O)N([C@H]2C(=O)N[C@@H]3Cc4ccc(c(Cl)c4)Oc4cc5cc(c4O)Oc4ccc(cc4Cl)[C@@H](O[C@@H]4O[C@H](CO)[C@@H](O)[C@H](O)[C@H]4NC(C)=O)[C@H]4NC(=O)[C@H](NC(O)[C@@H]5NC(=O)[C@@H](NC3=O)c3cc(O)cc(c3)Oc3cc2ccc3O)c2ccc(O)c(c2)-c2c(O)cc(O)cc2[C@H](C(=O)O)NC4=O)C1=O (stereo partly specified) | > 100 | > 100 | 2.9 | 2.6 | > 100 | > 100 | > 100 | > 100 | 8.6 | 4 | 5.4 | ≥ 20 | 4.1 | 10 | 50
CC(=O)N[C@H]1[C@H](O[C@@H]2c3ccc(c(Cl)c3)Oc3cc4cc(c3O)Oc3ccc(cc3Cl)C[C@H]3NC(=O)[C@H](NS(=O)(=O)c5cccc6c(N(C)C)cccc56)c5ccc(O)c(c5)Oc5cc(O)cc(c5)[C@H](NC3=O)C(=O)N[C@H]4C(O)N[C@H]3C(=O)N[C@H]2C(=O)N[C@@H](C(=O)O)c2cc(O)cc(O)c2-c2cc3ccc2O)O[C@H](CO)[C@@H](O)[C@@H]1O (stereo partly specified) | 4.9 | 7 | 6.3 | 5.9 | 8.3 | 2.3 | 6.7 | 5.3 | 52 | 20 | > 100 | ≥ 4 |  |  | 
CC(=O)N[C@H]1[C@H](O[C@@H]2c3ccc(c(Cl)c3)Oc3cc4cc(c3O)Oc3ccc(cc3Cl)C[C@H]3NC(=O)[C@H](NS(=O)(=O)c5ccc(-c6ccccc6)cc5)c5ccc(O)c(c5)Oc5cc(O)cc(c5)[C@H](NC3=O)C(=O)N[C@H]4C(O)N[C@H]3C(=O)N[C@H]2C(=O)N[C@@H](C(=O)O)c2cc(O)cc(O)c2-c2cc3ccc2O)O[C@H](CO)[C@@H](O)[C@@H]1O (stereo partly specified) | 1.8 | 1.7 | 2 | 2 | 1.5 | 1.6 | 1.8 | 2.4 | 15 | 11 | > 100 | 4 |  |  | 
